High-throughput results as filed in PubChem.
Tcruzi prolif: inhibitors of T. cruzi proliferation. T. cruzi beta-gal in NIH3T3, GalScreen luminescence, 90 h. inhibition, % at 8.34 µM. actives 5.9% (n = 77,000). AID 624255;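 active = mean inhibition above about 93%, with at least 55% of replicates each passing it, limit read from the data, passing the limit was not always enough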
KDM4C inh: KDM4C (human) demethylase inhibition; actives 0.15% (n = 96,000); inhibition, % at 12.5 µM; GST-KDM4C 2-372, H3K9me3 peptide, LANCE TR-FRET;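 active = mean replicate inhibition above about 25%, with at least 55% of replicates also reaching it, limit read from the data, passing the limit was not always enough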
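Test system: N-terminal GST-fused human GASC-1 (KDM4C) fragment, residues 2-372; quantity: GASC-1 enzyme at 10 nM final in reaction; dosing: single dose; schedule: 30 min demethylation and 1 h detection at room temperature; signal: LANCE TR-FRET, excitation 340 nm, emissions 618 and 671 nm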
Pf Dd2 inh: inhibitors of Plasmodium falciparum Dd2 growth; P. falciparum Dd2 growth, SYBR Green, 72 h; active compounds read low; activity change, % at 10 µM; actives 2.3% (n = 94,000); AID 1159554; in the data active = activity change below about -80%
IDH1 mut inh: inhibitors of human IDH1 R132H. IDH1 R132H reductase, diaphorase/resazurin fluorescence, 60 min. inhibition, % at 10 µM. actives 0.18% (n = 70,000). O75874; in the data active = inhibition above about 34%;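 note: 0% = DMSO and 100% = no enzyme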
Target sequence (O75874 whole entry R132H): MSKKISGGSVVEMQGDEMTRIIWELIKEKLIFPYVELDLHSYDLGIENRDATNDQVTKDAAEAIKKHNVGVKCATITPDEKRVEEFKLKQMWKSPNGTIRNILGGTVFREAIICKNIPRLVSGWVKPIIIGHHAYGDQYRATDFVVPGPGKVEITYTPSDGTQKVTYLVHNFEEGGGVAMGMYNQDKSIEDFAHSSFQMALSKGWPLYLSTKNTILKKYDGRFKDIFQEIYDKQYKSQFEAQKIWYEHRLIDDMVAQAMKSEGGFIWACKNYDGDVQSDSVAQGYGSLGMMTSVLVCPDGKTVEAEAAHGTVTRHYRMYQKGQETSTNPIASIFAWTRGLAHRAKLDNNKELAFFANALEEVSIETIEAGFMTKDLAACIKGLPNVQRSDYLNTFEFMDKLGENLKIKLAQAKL
Numbers without * were called inactive. Sampled rows, rich in hits. Any-hit rate of the full collection: about 5.8%.

Results for COCCNC(=O)C[C@H]1C[C@H]2c3cc(NC(=O)Nc4ccc(F)cc4)ccc3O[C@H]2[C@H](CO)O1 ?
Tcruzi prolif: -16.9; KDM4C inh: -0.6; Pf Dd2 inh: 11.6; IDH1 mut inh: -2.0

Results for C[C@@H]1CCCCO[C@H](CN(C)C(=O)Nc2ccc(F)cc2)[C@H](C)CN([C@H](C)CO)C(=O)c2cc(NS(=O)(=O)c3cccs3)ccc2O1 ?
Tcruzi prolif: 78.7; KDM4C inh: -1.0; Pf Dd2 inh: -86.4*

Results for C[C@H]1CN([C@@H](C)CO)C(=O)c2cccc(NC(=O)Nc3cccc4ccccc34)c2O[C@H]1CN(C)C(=O)NC1CCCCC1 ?
Tcruzi prolif: 52.9; KDM4C inh: -3.7; Pf Dd2 inh: -84.6*; IDH1 mut inh: -0.6

How did C=C[C@](C)(CC[C@@]1(C)[C@H](C)C[C@H](O[C@@H]2O[C@@H](C)[C@H](O[C@@H]3O[C@H](COC(C)=O)[C@@H](O)[C@H](O)[C@H]3O)[C@@H](O)[C@H]2O)[C@@]2(C)C(C)=CCC[C@H]12)O[C@@H]1O[C@H](C)[C@H](O[C@@H]2O[C@@H](C)[C@H](O)[C@@H](O)[C@H]2O)[C@H](O)[C@H]1O do in these assays?
IDH1 mut inh: -0.7

Results for Cc1cc(NC(=O)CN(c2ccc(Cl)c(C(F)(F)F)c2)S(C)(=O)=O)ccc1Br ?
IDH1 mut inh: -0.3

Results for CCCN1[C@H](C(=O)OC)[C@@H](CO)[C@@H]2Cn3c(ccc(-c4cccc(C(=O)N(C)C)c4)c3=O)[C@@H]21 ?
KDM4C inh: 4.2; Pf Dd2 inh: -7.0

Results for COC(=O)C[C@H]1C=C[C@@H](NS(=O)(=O)c2ccccc2F)[C@@H](CO)O1 ?
Tcruzi prolif: -43.0; KDM4C inh: -0.4; Pf Dd2 inh: 15.0; IDH1 mut inh: -0.1

Results for CC(C)NC(=O)N[C@@H]1CC[C@@H](CCNS(=O)(=O)c2ccc(Cl)cc2)O[C@@H]1CO ?
Tcruzi prolif: -23.2; KDM4C inh: 1.8; Pf Dd2 inh: -9.9; IDH1 mut inh: 0.1

Results for Cc1ccc(-c2ccc([C@@H]3[C@@H]4CN(Cc5ccccc5F)C[C@H]3N4)cc2)cc1 ?
KDM4C inh: -2.7; Pf Dd2 inh: -86.8*

What do the screens show for `C[C@H](CO)N1C[C@H](C)[C@H](CN(C)S(=O)(=O)c2cccc(F)c2)OCc2ccccc2-c2c(n(C)c3ccccc23)C1=O`?
Pf Dd2 inh: -90.9*

Results for C[C@@H]1CCCCO[C@@H](CN(C)C(=O)Nc2ccc(F)cc2)[C@H](C)CN([C@H](C)CO)C(=O)c2cc(NS(=O)(=O)c3cccs3)ccc2O1 ?
Tcruzi prolif: 82.6; KDM4C inh: 0.1; Pf Dd2 inh: -85.9*; IDH1 mut inh: 8.7

What do the screens show for `CS(=O)(=O)N(CC(=O)Nc1cc(C(F)(F)F)ccc1Cl)c1ccccc1`?
IDH1 mut inh: -0.3

What do the screens show for `C[C@H]1CN([C@@H](C)CO)C(=O)Cc2cc(NC(=O)Cc3ccccc3)ccc2O[C@H]1CN(C)Cc1ccc(C(=O)O)cc1`?
Tcruzi prolif: -12.0; KDM4C inh: -0.6; Pf Dd2 inh: 21.6; IDH1 mut inh: 0.4

What do the screens show for `C[C@@H]1CCCCO[C@H](CN(C)S(=O)(=O)c2cccs2)[C@@H](C)CN([C@@H](C)CO)C(=O)c2cc(NS(=O)(=O)c3cccs3)ccc2O1`?
KDM4C inh: -0.5; Pf Dd2 inh: -66.2; IDH1 mut inh: -0.8

How did C[C@@H]1CN([C@@H](C)CO)C(=O)c2c(c3ccccc3n2C)-c2ccccc2CO[C@@H]1CN(C)Cc1ccc(Cl)c(Cl)c1 do in these assays?
KDM4C inh: -2.3; Pf Dd2 inh: -86.8*

What do the screens show for `CO[C@@H]1CN(C)C(=O)c2ccc(NC(=O)c3nc4ccccc4s3)cc2OC[C@H](C)N(Cc2ccncc2)C[C@@H]1C`?
KDM4C inh: -0.9; Pf Dd2 inh: -95.9*; IDH1 mut inh: 7.0

How did C[C@H]1CN([C@@H](C)CO)C(=O)c2cc(NC(=O)C3CC3)ccc2O[C@@H]1CN(C)S(=O)(=O)c1cccs1 do in these assays?
Tcruzi prolif: -8.4; KDM4C inh: 1.4; Pf Dd2 inh: 25.9; IDH1 mut inh: 0.7

How did CC(C)NC(=O)N[C@@H]1C=C[C@@H](CC(=O)O)O[C@H]1CO do in these assays?
Tcruzi prolif: 60.9; KDM4C inh: 1.3; Pf Dd2 inh: -0.9; IDH1 mut inh: 0.2

Results for COc1cccc(S(=O)(=O)Nc2ccc3c(c2)[C@H]2C[C@@H](CC(=O)O)O[C@H](CO)[C@H]2O3)c1 ?
Tcruzi prolif: 14.4; KDM4C inh: 38.5*; Pf Dd2 inh: 16.4; IDH1 mut inh: 72.2*

How did C[C@@H]1CN([C@H](C)CO)C(=O)c2cc(NS(=O)(=O)c3cccs3)ccc2O[C@@H](C)CCCCO[C@@H]1CN(C)S(=O)(=O)c1ccc(F)cc1 do in these assays?
Tcruzi prolif: 51.7; KDM4C inh: 1.8; Pf Dd2 inh: -89.5*; IDH1 mut inh: 1.8

Results for COc1ccc2c3c(n(C)c2c1)[C@H](CO)NCC31CCN(CC2CCCC2)CC1 ?
KDM4C inh: 1.6; Pf Dd2 inh: -86.2*

Results for O=C(CSc1nnc(-c2ccc(Br)cc2)o1)Nc1cc(C(F)(F)F)ccc1Cl ?
IDH1 mut inh: -0.2
